Among the data in ChEMBL document CHEMBL1782047, “Retinoid receptor subtype-selective modulators through synthetic modifications of RARgamma agonists” (Bioorg Med Chem, 2009) are IC50, inhibition and Activity values, retold here.

Common to all, as to assay type: cell-based
Assay [1] addresses T1, Retinoic acid receptor gamma (Mus musculus, UniProt P18911).
T1 sequence (P18911 whole entry): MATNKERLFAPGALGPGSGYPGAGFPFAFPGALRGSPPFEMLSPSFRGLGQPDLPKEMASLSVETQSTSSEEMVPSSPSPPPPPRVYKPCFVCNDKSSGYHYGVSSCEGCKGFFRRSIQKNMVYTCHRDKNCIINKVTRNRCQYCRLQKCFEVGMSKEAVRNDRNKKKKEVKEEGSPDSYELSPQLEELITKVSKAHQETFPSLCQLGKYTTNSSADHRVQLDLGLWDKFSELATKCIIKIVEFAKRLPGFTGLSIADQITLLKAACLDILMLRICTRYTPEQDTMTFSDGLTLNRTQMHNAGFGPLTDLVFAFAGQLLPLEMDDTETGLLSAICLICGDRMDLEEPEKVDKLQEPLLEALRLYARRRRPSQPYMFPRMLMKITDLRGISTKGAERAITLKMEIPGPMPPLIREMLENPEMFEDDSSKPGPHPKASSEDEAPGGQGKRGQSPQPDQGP
Description: (§1) Antagonist activity at yeast GAL4 fused mouse RARgamma ligand binding domain expressed in HeLa cells assessed as inhibition of TTNPB-induced receptor transactivation by luciferase reporter gene assay. The essentials:
(§2)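 The Gal4-mRAR fusion HeLa reporter lines [(17m)5-βG-Luc-Neo] were seeded at 160,000 cells/well. After 12 h, cells got 10 nM TTNPB plus rising test-compound concentrations in phenol-red-free DMEM with 5% charcoal-treated FCS for 12 h at 37 °C, 5% CO2. Luciferase in lysates was read luminometrically. Antagonism is the loss of activity relative to TTNPB alone.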

The target of assay [2] is T2, Retinoic acid receptor alpha (Mus musculus) (UniProt P11416).
T2 sequence (whole entry): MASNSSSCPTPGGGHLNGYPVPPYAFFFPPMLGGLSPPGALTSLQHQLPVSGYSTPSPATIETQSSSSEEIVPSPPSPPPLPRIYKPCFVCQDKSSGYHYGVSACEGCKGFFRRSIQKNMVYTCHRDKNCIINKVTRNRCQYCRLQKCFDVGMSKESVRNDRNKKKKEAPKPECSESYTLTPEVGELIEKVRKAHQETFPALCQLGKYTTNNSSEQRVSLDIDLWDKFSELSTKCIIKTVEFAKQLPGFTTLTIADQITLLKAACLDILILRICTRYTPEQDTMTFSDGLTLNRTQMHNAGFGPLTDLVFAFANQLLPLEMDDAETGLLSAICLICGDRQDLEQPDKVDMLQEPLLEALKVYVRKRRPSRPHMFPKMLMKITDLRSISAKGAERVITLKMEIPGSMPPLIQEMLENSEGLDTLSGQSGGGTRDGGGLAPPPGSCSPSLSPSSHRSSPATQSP
Nature of the assay: (§3) Antagonist activity at yeast GAL4 fused mouse RARalpha ligand binding domain expressed in HeLa cells assessed as inhibition of TTNPB-induced receptor transactivation by luciferase reporter gene assay. The essentials: as §2
(Reporter assays use an easily measured gene product as a stand-in for the process of interest.)

For assay [3], the target named is T3, Retinoic acid receptor beta (Mus musculus) (UniProt P22605).
T3 sequence (whole entry): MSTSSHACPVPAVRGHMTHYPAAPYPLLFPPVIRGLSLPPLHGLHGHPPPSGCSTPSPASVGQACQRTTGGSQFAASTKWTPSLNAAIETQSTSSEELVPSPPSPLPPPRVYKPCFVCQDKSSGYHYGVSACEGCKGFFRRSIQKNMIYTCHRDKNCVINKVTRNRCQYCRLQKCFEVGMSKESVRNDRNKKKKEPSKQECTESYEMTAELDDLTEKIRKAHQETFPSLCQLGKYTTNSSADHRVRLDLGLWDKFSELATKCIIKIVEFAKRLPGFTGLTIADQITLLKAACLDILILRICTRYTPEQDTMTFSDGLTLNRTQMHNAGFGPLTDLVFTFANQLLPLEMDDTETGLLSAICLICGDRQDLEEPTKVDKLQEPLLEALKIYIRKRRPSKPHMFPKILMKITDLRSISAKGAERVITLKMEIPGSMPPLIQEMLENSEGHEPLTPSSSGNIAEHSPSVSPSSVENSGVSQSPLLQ
Description: (§4) Antagonist activity at yeast GAL4 fused mouse RARbeta ligand binding domain expressed in HeLa cells assessed as inhibition of TTNPB-induced receptor transactivation by luciferase reporter gene assay. The essentials: as §2

The target in assay [4] is T2, Retinoic acid receptor alpha (Mus musculus). Description: Agonist activity at yeast GAL4 fused mouse RARalpha ligand binding domain expressed in HeLa cells assessed as receptor transactivation by luciferase reporter gene assay. The essentials:
(§5)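 Stably transfected HeLa lines carrying a (17m)5-βG-Luc-Neo reporter and the matching Gal4-mRAR fusion were seeded at 160,000 cells/well. After 12 h, cells were given ligand across a dose range in phenol-red-free DMEM with 5% charcoal-treated FCS and held 12 h at 37 °C, 5% CO2. Lysates were read for luciferase with luciferin, ATP and coenzyme A. Fold induction is compound RLU over vehicle-control RLU.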

Assay [5] concerns the target T4, Retinoic acid receptor RXR-beta (Homo sapiens) (UniProt P28702).
T4 sequence (whole entry): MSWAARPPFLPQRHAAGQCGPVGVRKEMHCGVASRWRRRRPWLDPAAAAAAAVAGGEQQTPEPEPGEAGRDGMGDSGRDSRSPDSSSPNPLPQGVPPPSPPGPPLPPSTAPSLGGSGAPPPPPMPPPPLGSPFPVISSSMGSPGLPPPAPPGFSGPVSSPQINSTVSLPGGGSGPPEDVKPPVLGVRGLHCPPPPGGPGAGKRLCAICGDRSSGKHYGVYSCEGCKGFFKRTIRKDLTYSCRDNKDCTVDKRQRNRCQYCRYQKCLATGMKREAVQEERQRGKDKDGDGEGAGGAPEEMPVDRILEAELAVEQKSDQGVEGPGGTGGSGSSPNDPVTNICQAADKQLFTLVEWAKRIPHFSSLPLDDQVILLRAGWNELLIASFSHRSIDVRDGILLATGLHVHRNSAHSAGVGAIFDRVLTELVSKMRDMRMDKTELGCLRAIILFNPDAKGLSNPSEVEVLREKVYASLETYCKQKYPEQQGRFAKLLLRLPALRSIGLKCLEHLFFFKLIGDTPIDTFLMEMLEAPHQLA
Description: Agonist activity at yeast GAL4 fused human RXRbeta ligand binding domain expressed in HeLa cells assessed as receptor transactivation by luciferase reporter gene assay.

Assay [6] deals with T5, Retinoic acid receptor gamma (Mus musculus) (UniProt P18911).
T5 sequence (whole entry): T1 sequence (P18911 whole entry)
The assay is described as §1. The essentials: as §2

The target of assay [7] is T5, Retinoic acid receptor gamma (Mus musculus). Nature of the assay: Agonist activity at yeast GAL4 fused mouse RARgamma ligand binding domain expressed in HeLa cells assessed as receptor transactivation by luciferase reporter gene assay. The essentials: as §5
For assay [8], the target named is T6, Retinoic acid receptor alpha (Mus musculus, UniProt P11416).
T6 sequence (P11416 whole entry): T2 sequence (whole entry)
The description is as §3. An outline of the steps:
as §2

The target of assay [9] is T7, Retinoic acid receptor beta (Mus musculus, UniProt P22605).
T7 sequence (P22605 whole entry): T3 sequence (whole entry)
Described as §4. An outline of the steps:
as §2

For assay [10], the target named is T4, Retinoic acid receptor RXR-beta (Homo sapiens). Nature of the assay: Antagonist activity at yeast GAL4 fused human RXRbeta ligand binding domain expressed in HeLa cells assessed as inhibition of receptor transactivation by luciferase reporter gene assay.

SMILES strings stand for the structures. Active and inactive are the calls of the source. The calls are words filed in the database; no cut-off is given here. Bounds are passed on as bounds.

As for `CC1(C)CC=C(C#Cc2ccccc2)c2ccc(C3=NOC(c4ccc(C(=O)O)cc4)C3)cc21` (racemic), the IC50 in assay [1] was 3000 nM.
For the compound `Cc1ccc(C2=CCC(C)(C)c3cc(C(O)C(=O)Nc4ccc(C(=O)O)cc4F)ccc32)cc1` (racemic), the inhibition entry in assay [2], in assay [3] and in [6] was “inactive” throughout. For the same compound, the result in assay [4], in [5] and in assay [7] was inactive.
With `Cc1ccc(C2=CCC(C)(C)c3cc(C(=O)C(=O)Nc4ccc(C(=O)O)cc4F)ccc32)cc1`, the inhibition entry in assay [2], in assay [3] and in assay [6] was “Active” throughout. Also, the outcome in [5] was Active.
As to `CC1(C)CC=C(C#Cc2ccccc2)c2ccc(C(=O)C(=O)Nc3ccc(C(=O)O)cc3F)cc21`, the inhibition entry in [2], in assay [3] and in [6] was “Active” each time. The result in assay [5] was Active.
For the compound `CC1(C)CC=C(c2ccccc2)c2ccc(C(=O)C(=O)Nc3ccc(C(=O)O)cc3F)cc21`, the inhibition entry in [2], in assay [3] and in [6] was “Active” throughout. Further, the result in [5] was Active.
Turning to `Cc1ccc(C2=CCC(C)(C)c3cc(C4=NOC(c5ccc(C(=O)O)cc5)C4)ccc32)cc1` (racemic), the inhibition entry in [6] is “inactive”.
On to `CC1(C)CC=C(C#Cc2ccccc2)c2ccc(C(O)C(=O)Nc3ccc(C(=O)O)cc3F)cc21` (racemic), for which the result in assay [4] and in [7] was inactive.
Take `Cc1ccc(C2=CCC(C)(C)c3cc(C(=O)/C=C/c4ccc(C(=O)O)cc4)ccc32)cc1`: the IC50 in assay [8] was less than 300 nM; in assay [9] it was 400 nM.
In the case of `CC1(C)CC=C(c2ccccc2)c2ccc(C3=NOC(c4ccc(C(=O)O)cc4)C3)cc21` (racemic), in assay [1], the IC50 is greater than 10000 nM.
Turning to `Cc1ccc(C2=CCC(C)(C)c3cc(C(O)/C=C/c4ccc(C(=O)O)cc4)ccc32)cc1` (racemic), the IC50 came out at 400 nM in assay [8] and 2000 nM in [9]. The result in assay [7] was inactive.
As for `CC1(C)CC=C(C#Cc2ccccc2)c2ccc(C(=O)/C=C/c3ccc(C(=O)O)cc3)cc21`, the inhibition entry in assay [10] was “Active”. Further, the outcome in assay [4] and in assay [7] was Active. Besides, the result in assay [5] was inactive.
Regarding `CC1(C)CC=C(c2ccccc2)c2ccc(C(O)C(=O)Nc3ccc(C(=O)O)cc3F)cc21` (racemic), the inhibition entry in [2], in assay [3] and in assay [6] was “Active” in each case. Moreover, the result in assay [4] and in [7] was Active. In addition, in assay [5], the result was inactive.
As to `CC1(C)CC=C(c2ccccc2)c2ccc(C(=O)/C=C/c3ccc(C(=O)O)cc3)cc21`, in assay [10], the inhibition entry was “Active”. Besides, the outcome in assay [4] and in assay [7] was Active.

In general, IC50 refers to the concentration that gives 50% inhibition.
